From ChEMBL document CHEMBL2417474, “Synthesis, antiproliferative and anti-inflammatory activities of some novel 6-aryl-2-(p-(methanesulfonyl)phenyl)-4,5-dihydropyridazi-3(2H)-ones” (Eur J Med Chem, 2013)

Legend:
NCI-H522 = assay: Growth inhibition of human NCI-H522 cells assessed as cell growth at 10 uM after 48 hrs by sulforhodamine B assay; format: functional; conditions: NCI-H522, 48 h, read-out: Activity
HOP-92 = assay: Growth inhibition of human HOP92 cells after 48 hrs by sulforhodamine B assay; format: functional; conditions: HOP-92, 48 h
Summary of the method: (§1)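 NCI 60-cell-line panel grown in RPMI-type medium with 5% fetal calf serum and 2 mM L-glutamine. Cells preincubated 24 h, then exposed continuously for 48 h to compound in DMSO at 10^-4 to 10^-8 M (five 10-fold levels). Growth read by SRB protein stain. GI50 is the concentration giving a 50% reduction in net protein increase relative to control cells.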

SW-620 = assay: Growth inhibition of human SW620 cells assessed as cell growth at 10 uM after 48 hrs by sulforhodamine B assay; format: functional; conditions: SW-620, 48 h, read-out: Activity
Summary of the method: (§2)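 Single-dose NCI screen. Tumor lines were cultured in medium with 5% fetal calf serum and 2 mM L-glutamine, preincubated 24 h, then given compound in DMSO. After 48 h continuous exposure, cell growth was estimated by sulforhodamine B protein assay.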

MDA-MB-468 [1] = assay: Growth inhibition of human MDA-MB-468 cells assessed as cell growth at 10 uM after 48 hrs by sulforhodamine B assay; format: functional; conditions: MDA-MB-468, 48 h, read-out: Activity
SK-MEL-28 = assay: Growth inhibition of human SK-MEL-28 cells assessed as cell growth at 10 uM after 48 hrs by sulforhodamine B assay; format: functional; conditions: SK-MEL-28, 48 h, read-out: Activity
CCRF-CEM [2] = assay: Growth inhibition of human CCRF-CEM cells after 48 hrs by sulforhodamine B assay; format: functional, cell-based; summary of the method: as §1
A498 = assay: Growth inhibition of human A498 cells after 48 hrs by sulforhodamine B assay; format: functional; conditions: A498, 48 h; summary of the method: as §1
SK-MEL-2 [3] = assay: Growth inhibition of human SK-MEL-2 cells assessed as cell growth at 10 uM after 48 hrs by sulforhodamine B assay; format: functional; conditions: SK-MEL-2, 48 h, read-out: Activity
SF-268 = assay: Growth inhibition of human SF268 cells assessed as cell growth at 10 uM after 48 hrs by sulforhodamine B assay; format: functional; conditions: SF-268, 48 h, read-out: Activity
M14 = assay: Growth inhibition of human M14 cells after 48 hrs by sulforhodamine B assay; format: functional; conditions: M14, 48 h; summary of the method: as §1
MDA-MB-435 = assay: Growth inhibition of human MDA-MB-435 cells assessed as cell growth at 10 uM after 48 hrs by sulforhodamine B assay; format: functional; conditions: MDA-MB-435, 48 h, read-out: Activity
RPMI-8226 = assay: Growth inhibition of human RPMI8226 cells after 48 hrs by sulforhodamine B assay; format: functional; conditions: RPMI-8226, 48 h
Summary of the method: (§3)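 NCI 60-cell-line panel. Cells were grown in medium with 5% fetal calf serum and 2 mM L-glutamine, then preincubated 24 h in plates. Compounds were added from DMSO at five 10-fold concentrations from 100 to 0.01 µM and left on cells continuously for 48 h. Cell growth was read by sulforhodamine B protein stain. GI50 is the concentration that halves net protein increase relative to control cells.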

T47D = assay: Growth inhibition of human T47D cells assessed as cell growth at 10 uM after 48 hrs by sulforhodamine B assay; format: functional; conditions: read-out: Activity; summary of the method: as §2
SF-539 = assay: Growth inhibition of human SF539 cells after 48 hrs by sulforhodamine B assay; format: functional; conditions: SF-539, 48 h; summary of the method: as §3
A549 = assay: Growth inhibition of human A549/ATCC cells after 48 hrs by sulforhodamine B assay; format: functional; conditions: A549, 48 h; summary of the method: as §1
OVCAR-8 = assay: Growth inhibition of human OVCAR8 cells assessed as cell growth at 10 uM after 48 hrs by sulforhodamine B assay; format: functional; conditions: OVCAR-8, 48 h, read-out: Activity
U-251 = assay: Growth inhibition of human U251 cells after 48 hrs by sulforhodamine B assay; format: functional; conditions: U-251, 48 h
Summary of the method: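 NCI 60-line panel. Cells were grown in medium with 5% fetal calf serum and 2 mM L-glutamine and preincubated 24 h in plates. Compound in DMSO was added at 10^-4 to 10^-8 M (five 10-fold levels), with continuous exposure for 48 h. Growth was read by SRB protein staining. GI50 is the concentration giving 50% reduction in net protein increase versus control cells.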

CCRF-CEM [4] = assay: Growth inhibition of human CCRF-CEM cells assessed as cell growth at 10 uM after 48 hrs by sulforhodamine B assay; format: functional; conditions: read-out: Activity
SNB-75 = assay: Growth inhibition of human SNB75 cells assessed as cell growth at 10 uM after 48 hrs by sulforhodamine B assay; format: functional; conditions: SNB-75, 48 h, read-out: Activity
MDA-MB-468 [5] = assay: Growth inhibition of human MDA-MB-468 cells after 48 hrs by sulforhodamine B assay; format: functional; conditions: MDA-MB-468, 48 h; summary of the method: as §3
[6] = Growth inhibition of human NCI-ADR-RES cells assessed as cell growth at 10 uM after 48 hrs by sulforhodamine B assay; format: functional; conditions: read-out: Activity
MCF7 = assay: Growth inhibition of human MCF7 cells after 48 hrs by sulforhodamine B assay; format: functional; conditions: MCF7, 48 h; summary of the method: as §1
HL-60(TB) = assay: Growth inhibition of human HL-60(TB) cells assessed as cell growth at 10 uM after 48 hrs by sulforhodamine B assay; format: functional; conditions: HL-60, 48 h, read-out: Activity
786-0 = assay: Growth inhibition of human 786-0 cells assessed as cell growth at 10 uM after 48 hrs by sulforhodamine B assay; format: functional; conditions: 786-0, 48 h, read-out: Activity
K562 = assay: Growth inhibition of human K562 cells after 48 hrs by sulforhodamine B assay; format: functional; conditions: K562, 48 h; summary of the method: as §1
[7] = Growth inhibition of human HCC2998 cells assessed as cell growth at 10 uM after 48 hrs by sulforhodamine B assay; format: functional; conditions: HCC 2998, 48 h, read-out: Activity
UACC-62 = assay: Growth inhibition of human UACC62 cells assessed as cell growth at 10 uM after 48 hrs by sulforhodamine B assay; format: functional; conditions: UACC-62, 48 h, read-out: Activity; summary of the method: as §2
OVCAR-5 = assay: Growth inhibition of human OVCAR5 cells assessed as cell growth at 10 uM after 48 hrs by sulforhodamine B assay; format: functional; conditions: OVCAR-5, 48 h, read-out: Activity
[8] = Growth inhibition of human Hs 578T cells assessed as cell growth at 10 uM after 48 hrs by sulforhodamine B assay; format: functional; conditions: read-out: Activity
SK-MEL-2 [9] = assay: Growth inhibition of human SK-MEL-2 cells after 48 hrs by sulforhodamine B assay; format: functional; conditions: SK-MEL-2, 48 h; summary of the method: as §3
[10] = read-out: LC50 (the source's name)

For `CCc1ccc(C2=NN(c3ccc(S(C)(=O)=O)cc3)C(=O)CC2)cc1`, the growth at 10 µM (NCI-H522) was -1.27%, the GI50 (HOP-92) was 1.58 µM and the TGI (HOP-92) was 9.88 µM. For the same compound, the CC50 (HOP-92; [10]) was > 100 µM, the growth at 10 µM (SW-620) was 12.4% and the growth at 10 µM (MDA-MB-468 [1]) was 50.7%. For the same compound, the growth at 10 µM (SK-MEL-28) was 50.7%, the GI50 (CCRF-CEM [2]) was 2.31 µM and the TGI (CCRF-CEM [2]) was > 100 µM. For the same compound, the CC50 (CCRF-CEM [2]; [10]) was > 100 µM, the GI50 (A498) was 0.14 µM and the TGI (A498) was 2.3 µM. The CC50 (A498; [10]) was > 100 µM, the growth at 10 µM (SK-MEL-2 [3]) was 36.9% and the growth at 10 µM (SF-268) was 42.8%. For the same compound, the GI50 (M14) was 0.63 µM, the TGI (M14) was > 100 µM and the CC50 (M14; [10]) was > 100 µM. The growth at 10 µM (MDA-MB-435) was -24.3%, the GI50 (RPMI-8226) was 0.42 µM and the TGI (RPMI-8226) was > 100 µM. The CC50 (RPMI-8226; [10]) was > 100 µM, the growth at 10 µM (T47D) was 41.4% and the GI50 (SF-539) was 2.35 µM. For the same compound, the TGI (SF-539) was 18.9 µM, the CC50 (SF-539; [10]) was > 100 µM and the GI50 (A549) was 0.91 µM. For the same compound, the TGI (A549) was > 100 µM, the CC50 (A549; [10]) was > 100 µM and the growth at 10 µM (OVCAR-8) was 39.1%. For the same compound, the GI50 (U-251) was 1.91 µM, the TGI (U-251) was > 100 µM and the CC50 (U-251; [10]) was > 100 µM. The growth at 10 µM (CCRF-CEM [4]) was 15.3%, the growth at 10 µM (SNB-75) was 16.7% and the GI50 (MDA-MB-468 [5]) was 3.75 µM. The LC50 (concentration killing 50% of cells) (MDA-MB-468 [5]) was > 100 µM, the TGI (MDA-MB-468 [5]) was 31.2 µM and the growth at 10 µM [6] was 6.7%. For the same compound, the GI50 (MCF7) was 3.13 µM, the LC50 (concentration killing 50% of cells) (MCF7) was > 100 µM and the TGI (MCF7) was > 100 µM. The growth at 10 µM (HL-60(TB)) was 6.73%, the growth at 10 µM (786-0) was 36.5% and the GI50 (K562) was 0.42 µM. For the same compound, the TGI (K562) was > 100 µM, the CC50 (K562; [10]) was > 100 µM and the growth at 10 µM [7] was 46.6%. It also gave a growth at 10 µM (UACC-62) of 38%, a growth at 10 µM (OVCAR-5) of 48.7% and a growth at 10 µM [8] of -0.67%. For the same compound, the GI50 (SK-MEL-2 [9]) was 0.9 µM, the LC50 (SK-MEL-2 [9]) was > 100 µM and the TGI (SK-MEL-2 [9]) was > 100 µM.
